Screening results: PubChem BioAssay, several laboratories
Many of the other results were omitted from the sample, so hits are more common in it than they were.
Lung fibro prol: blocks proliferation of human lung fibroblasts. 1.1% of 85,000 active. LL 47 human lung fibroblast viability, ATP luminescence; active compounds read low. viability, % at 10 µM;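 active = viability at or below 50% in the single dose screen; inactive = viability above 50%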;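 also: compound exposure lasted 72 h before the ATP readout; 100% = median luminescence of untreated cell-only wells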
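Times – overnight cell rest, 72 h compound treatment at 37 °C · Test system – human lung fibroblast line LL 47, low passage · Amount – 1,150 cells in each well · Controls – cell-only wells, no compound · Doses – 0.1% DMSO in all compound wells · Measured by – CellTiter-Glo luminescence · Buffer or medium – IMEM plus 15% FBS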
HCT116 PTEN-null: PTEN-deleted cell growth suppression. HCT116 PTEN-null viability, CellTiter-Glo, 60 h; active compounds read low. viability, % at 10 µM. 1.2% of 140,000 active. AID 827;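 active = viability at or below a set limit, 4 SD under the median of all tested compounds, cut at about 3.7% in these data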;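 also: PTEN knockout HCT116 line with beta catenin targeted HCT116 as companion control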
PTK2B oligo ant: Pyk2 (human) oligomerization antagonism; Q14289; AID 1347419; Q293 cells, Pyk2 FERM NanoBiT luminescence; active compounds read low; z-score (the deposit names both 25 µM and 10 µM); 0.83% of 99,000 active;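 active = Z-score of -3 or lower, scaled per plate to the spread of control and sample wells; inactive = z-score above -3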;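 also: negative z-score means lost luminescence so less FERM oligomerization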
Target sequence (Q14289 whole entry, looked up): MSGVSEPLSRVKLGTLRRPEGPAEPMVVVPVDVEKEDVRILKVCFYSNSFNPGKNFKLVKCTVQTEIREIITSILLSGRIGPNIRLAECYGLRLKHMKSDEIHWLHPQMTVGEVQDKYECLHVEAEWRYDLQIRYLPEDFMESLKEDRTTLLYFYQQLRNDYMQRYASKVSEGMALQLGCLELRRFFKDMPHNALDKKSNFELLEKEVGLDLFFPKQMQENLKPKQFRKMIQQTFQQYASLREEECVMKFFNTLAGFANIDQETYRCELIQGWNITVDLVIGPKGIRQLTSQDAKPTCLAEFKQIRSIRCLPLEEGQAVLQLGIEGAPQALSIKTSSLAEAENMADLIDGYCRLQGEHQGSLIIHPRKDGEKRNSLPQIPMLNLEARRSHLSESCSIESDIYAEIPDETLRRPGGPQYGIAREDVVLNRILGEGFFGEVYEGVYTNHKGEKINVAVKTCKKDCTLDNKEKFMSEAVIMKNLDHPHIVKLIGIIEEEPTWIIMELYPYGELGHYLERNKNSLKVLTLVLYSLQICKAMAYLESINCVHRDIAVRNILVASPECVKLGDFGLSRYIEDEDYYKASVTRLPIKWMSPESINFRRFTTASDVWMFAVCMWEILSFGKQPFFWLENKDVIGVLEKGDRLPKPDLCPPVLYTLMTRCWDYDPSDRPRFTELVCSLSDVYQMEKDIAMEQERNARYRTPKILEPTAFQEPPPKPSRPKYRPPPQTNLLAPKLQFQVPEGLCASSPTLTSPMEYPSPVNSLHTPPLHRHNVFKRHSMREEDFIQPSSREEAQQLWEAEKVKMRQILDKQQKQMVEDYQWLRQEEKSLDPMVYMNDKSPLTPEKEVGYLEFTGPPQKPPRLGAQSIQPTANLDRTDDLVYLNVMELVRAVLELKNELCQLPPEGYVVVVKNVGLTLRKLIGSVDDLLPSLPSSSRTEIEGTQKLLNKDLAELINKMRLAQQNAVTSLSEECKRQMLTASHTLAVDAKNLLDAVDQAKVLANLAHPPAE
HUVEC prolif 384: blocks proliferation of human endothelial cells | HUVEC proliferation, CellTiter-Glo luminescence, 72 h; active compounds read low | viability, % at 10 µM (by protocol) | 1.1% of 86,000 active;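 active = viability at or below 30%; inactive = viability above 30%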;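 also: 100% = median luminescence of DMSO-only cell control wells on each plate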
H69AR growth 86K: blocks growth of human H69AR lung tumor cells | H69AR lung tumor viability, ATP luminescence, 72 h; active compounds read low | viability, % at 10 µM | 6% of 85,000 active;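 active = viability at or below 40%; inactive = viability above 40%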;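 also: multidrug resistant small cell line overexpressing MRP-1 efflux transporter; 100% = mean luminescence of untreated control wells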
bCat KO growth: beta-catenin-lacking colon tumor cell growth suppression. HCT116 beta-catenin knockout viability, CellTiter-Glo, 60 h; active compounds read low. 1.5% of 140,000 active. viability, % at 10 µM;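 active = viability at or under a set limit, the compound median less 4 SD, cut at about 6% in these data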;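 also: 0% = Hyamine 1622 control at 20 µM and 100% = untreated cell control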
The depositor's hits bear a star; . = no result given.

SMILES | Lung fibro prol | HCT116 PTEN-null | PTK2B oligo ant | HUVEC prolif 384 | H69AR growth 86K | bCat KO growth
Cc1ccc(N2C(N)=C(C#N)C(c3cccnc3)C3=C2CCCC3=O)cc1 (configuration not stated) | 93 | 92 | -0.47 | 90 | 30* | 86
O=C1CN(C(=O)COC(=O)c2cccc(OCc3ccccc3)c2)c2ccccc2N1 | . | 85 | . | . | . | 91
CCc1nnc(NC(=O)CSc2nnc(-c3ccccc3O)n2-c2ccc(C)cc2C)s1 | 65 | 24 | -3.8* | 62 | . | 23
COc1ccccc1N1CCN(C(c2cc3ccc(C)cc3[nH]c2=O)c2nnnn2C2CCCC2)CC1 (configuration not stated) | 96 | 8 | 1.6 | 89 | 95 | 3.0*
Cc1ccc(OCC(O)Cn2c(=N)n(CCN3CCCCC3)c3ccccc32)cc1 (configuration not stated) | . | 2.9* | 1.5 | . | . | 2.3*
CC(=Nc1cccc(C)c1)c1sc2ccccc2c1O | 109 | 87 | 0.15 | 86 | 44 | 84
CC1=CC(C)C2(CO)COC(c3ccccc3O)C1C2C (configuration not stated) | 91 | 92 | -0.28 | 98 | 88 | 110
Cc1nc2ccccc2n1CC(=O)N/N=C\C=C\c1ccccc1 | . | 84 | -0.03 | . | . | 88
Cn1c(C(=O)OC(C(=O)NC2CCCCC2)c2ccncc2)cc2sccc21 (configuration not stated) | 85 | 85 | -1.8 | 90 | 23* | 92
Cc1cccc(-c2nnc(NC(=O)c3ccc(Cl)cc3)o2)c1 | 106 | 6 | 0.45 | 3.2* | 25* | 29
Cn1c(=O)c2c(-c3ccccc3)n(C3CCCCC3)cc2n(C)c1=O | 86 | 68 | -0.54 | 105 | 37* | 75
O=C(Nc1cc(N2CCOCC2)ncn1)NC1(C(F)(F)F)Oc2ccccc2O1 | 89 | 67 | 0.75 | 68 | 27* | 60
CC12CCC(C(=O)NCc3ccc4c(c3)OCO4)(C(=O)C1=O)C2(C)C (configuration not stated) | 104 | 106 | 0.21 | 103 | 93 | 95
O=C(O)C1CC(=O)N(c2ccc(OCc3ccc(Cl)cc3Cl)cc2)C1 (configuration not stated) | 104 | 3.2* | 0.18 | 73 | 95 | 3.3*
CCCCCn1c(CN2CCN(c3cc(Cl)ccc3C)CC2)nc2c1c(=O)[nH]c(=O)n2C | 87 | 10 | -0.26 | 28* | 3.5* | 7
C=CCn1c(C)cc(C(=O)CSc2nnc(NC(C)C)s2)c1C | . | 90 | 0.05 | . | . | 89
COc1ccc(OC)c(Nc2nc(-c3sc(C)nc3C)cs2)c1 | 94 | 76 | -1.6 | 58 | 26* | 94
Cc1ccc(-c2nnn(CC(=O)N(CC(=O)NC3CCCCC3)c3ccc(F)c(Cl)c3)n2)o1 | 40* | 41 | 1.1 | 37 | 8.3* | 42
Oc1ccc(Cl)cc1-c1cc(-c2ccccc2)n[nH]1 | 77 | 16 | . | 31 | 4.3* | 10
O=C(NCCC1=CCCCC1)C(=O)NCC(c1ccco1)N1CCN(c2ccc(F)cc2)CC1 (configuration not stated) | . | 76 | 0.67 | . | . | 82
Cc1nc(SCC(=O)OCc2ccccc2)c2c(=O)n(C)c(=O)n(C)c2n1 | 106 | 97 | . | 99 | 106 | 88
COC(=O)c1ccc(S(=O)(=O)N(Cc2cc3cc4c(cc3[nH]c2=O)OCO4)C2CCCCC2)cc1 | 107 | . | . | 94 | 39* | .
CCOc1ccc(N2CC(C(=O)Nc3ccccc3F)CC2=O)cc1 (configuration not stated) | 93 | 99 | 0.44 | 94 | 88 | 102
NC(N)=N/N=C/c1ccccc1 | 96 | 81 | 0.36 | 99 | 99 | 91
O=C(CCCn1c(=O)[nH]c2cc(Cl)ccc2c1=O)NCCCN1CCCC1=O | 107 | 106 | 0.44 | 99 | 91 | 100
SMILES | Lung fibro prol | HCT116 PTEN-null | PTK2B oligo ant | HUVEC prolif 384 | H69AR growth 86K | bCat KO growth
Cn1c(=O)n(Cc2ccccc2F)c(=O)c2c1nc1n2CCCN1CCc1ccccc1 | 94 | 91 | -0.89 | 90 | . | 106
COC(=O)c1sc(NC(=O)CSc2nc3cccnc3n2C2CCCCC2)nc1C | 89 | 91 | 0.11 | 56 | 20* | 84
Cc1ccc(OCC(=O)N2CCN(c3nnc(-c4ccccc4)c4ccccc34)CC2)cc1 | 107 | 44 | -1.6 | 86 | 85 | 43
Cc1cc2ncn(C(=O)c3ccc4c(c3)OCO4)c2cc1C | 97 | 75 | 0.47 | 82 | 96 | 86
CCCn1c(SCC(=O)Nc2nc3c(s2)CCCC3)nc2c1c(=O)n(C)c(=O)n2C | 93 | 73 | 0.18 | 83 | 32* | 91
COc1cc(/C=C/C(=O)NCCn2c(C)cc3ccccc32)cc(OC)c1OC | . | 73 | . | . | . | 92
COc1ccc2c(c1)c(C(=O)CNc1nc(C)cs1)c(C)n2C | 90 | 71 | -0.69 | 87 | 68 | 81
Cc1nn2c(NCCCN3CCOCC3)c3c(nc2c1-c1ccccc1)CCC3 | 91 | 89 | 0.33 | 92 | 47 | 100
COc1ccc(Cn2c(SCc3ccc(C)cc3)nc3cc(OC)c(OC)cc3c2=N)cc1Cl | . | 1.2* | 0.12 | . | . | 1.2*
COc1ccc2cc(/C=N/NC(=O)c3ccc(CN(c4cccc(Cl)c4Cl)S(C)(=O)=O)cc3)c(Cl)nc2c1 | . | 91 | . | . | . | 87
Cc1c(NC(=O)c2ncn[nH]2)cccc1-c1nc2ccccc2s1 | . | 90 | . | . | . | 92
CCN(CC)c1ncn(Cc2c(Cl)cccc2Cl)c2ncnc1-2 | 90 | 70 | -1.1 | 91 | 82 | 77
CCCCNC(=O)[C@H](CSCc1ccccc1)N1Cc2ccccc2C1=O | . | 94 | . | . | . | 95
CCOC(=O)CSc1ncc(-c2ccc([N+](=O)[O-])cc2)[nH]1 | . | 96 | . | . | . | 94
Cc1cc(NCCCn2ccnc2)n2nc(C)c(-c3ccc(Cl)cc3)c2n1 | 15* | 4 | -0.65 | 2.3* | 1.1* | 5.5*
N=c1c(-c2nc3ccccc3[nH]2)cc(C(=O)c2cccs2)nn1-c1ccccc1 | 86 | 54 | -2.6 | 70 | 5.4* | 47
Cc1ccc(SCCC(=O)Nc2cccc(N(C)S(C)(=O)=O)c2)cc1 | 95 | 70 | 0.06 | 103 | 92 | 79
CCCCOc1cccc(-c2cc(C(=O)NNC(=S)NCC)c3ccccc3n2)c1 | . | 80 | -0.05 | . | . | 82
CCOC(=O)C(C)(C)N(Cc1ccc(C)cc1)S(=O)(=O)c1ccc(Cl)c([N+](=O)[O-])c1 | . | 0.8* | . | . | . | 0.9*
Cc1ccc2c(c1)c1c(n2CC(O)Cn2nc(C)c(Br)c2C)CCCC1 (configuration not stated) | 98 | 55 | -0.54 | 67 | 55 | 74
COC(=O)c1ccccc1NC(=O)c1cnn2c(C(F)F)cc(C3CC3)nc12 | 99 | 45 | -3.6* | 91 | . | 49
Cc1cc(C=O)c(C)n1-c1ccc(N2CCOCC2)cc1 | 104 | 91 | 0.01 | 98 | 92 | 94
